# Assay results reported in ChEMBL document CHEMBL1131323, “Inhibition of membrane-type 1 matrix metalloproteinase by hydroxamate inhibitors: an examination of the subsite pocket” (J Med Chem, 1998).
# Tests used:
# [1] = molecular target: Matrix metalloproteinase-14 (Homo sapiens, UniProt P50281); test: Activity against deletion mutant of MT1-MMP lacking the transmembrane domain (deltaMT1)
# Interstitial collagenase = molecular target: T1, Interstitial collagenase (Homo sapiens, UniProt P03956); test: Activity against Matrix metalloprotease-1 (MMP-1).
# T1 sequence (P03956 whole entry): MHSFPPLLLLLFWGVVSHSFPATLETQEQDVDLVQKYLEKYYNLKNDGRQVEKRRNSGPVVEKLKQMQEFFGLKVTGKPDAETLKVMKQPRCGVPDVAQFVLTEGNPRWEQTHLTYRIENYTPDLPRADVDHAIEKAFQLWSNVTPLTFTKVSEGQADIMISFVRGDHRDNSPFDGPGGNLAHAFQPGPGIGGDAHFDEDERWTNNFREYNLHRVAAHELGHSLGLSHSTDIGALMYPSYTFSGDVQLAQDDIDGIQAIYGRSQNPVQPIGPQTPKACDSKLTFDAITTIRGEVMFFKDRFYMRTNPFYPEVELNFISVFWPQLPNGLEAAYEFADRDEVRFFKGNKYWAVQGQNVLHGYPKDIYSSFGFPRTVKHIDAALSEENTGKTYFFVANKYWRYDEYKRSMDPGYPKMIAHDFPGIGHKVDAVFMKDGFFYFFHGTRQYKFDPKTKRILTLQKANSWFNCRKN
# Stromelysin-1 = Stromelysin-1 (Homo sapiens, UniProt P08254); test: Activity against Matrix metalloprotease-3 (MMP-3).
# Method in brief: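 MMP-3 purified from human fibroblast culture medium, used at 0.3 U/mL. Substrate was radiolabeled proteoglycan entrapped in polyacrylamide particles (3.5 mg dry beads). IC50 values read from dose-dependent inhibition curves.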
# [2] = molecular target: Matrix metalloproteinase-9 (Homo sapiens, UniProt P14780); test: Activity against Matrix metalloprotease-9 (MMP-9).
# [3] = molecular target: 72 kDa type IV collagenase (Homo sapiens, UniProt P08253); test: Activity against Matrix metalloprotease-2 (MMP-2).
# Sequence of 72 kDa type IV collagenase (P08253 whole entry): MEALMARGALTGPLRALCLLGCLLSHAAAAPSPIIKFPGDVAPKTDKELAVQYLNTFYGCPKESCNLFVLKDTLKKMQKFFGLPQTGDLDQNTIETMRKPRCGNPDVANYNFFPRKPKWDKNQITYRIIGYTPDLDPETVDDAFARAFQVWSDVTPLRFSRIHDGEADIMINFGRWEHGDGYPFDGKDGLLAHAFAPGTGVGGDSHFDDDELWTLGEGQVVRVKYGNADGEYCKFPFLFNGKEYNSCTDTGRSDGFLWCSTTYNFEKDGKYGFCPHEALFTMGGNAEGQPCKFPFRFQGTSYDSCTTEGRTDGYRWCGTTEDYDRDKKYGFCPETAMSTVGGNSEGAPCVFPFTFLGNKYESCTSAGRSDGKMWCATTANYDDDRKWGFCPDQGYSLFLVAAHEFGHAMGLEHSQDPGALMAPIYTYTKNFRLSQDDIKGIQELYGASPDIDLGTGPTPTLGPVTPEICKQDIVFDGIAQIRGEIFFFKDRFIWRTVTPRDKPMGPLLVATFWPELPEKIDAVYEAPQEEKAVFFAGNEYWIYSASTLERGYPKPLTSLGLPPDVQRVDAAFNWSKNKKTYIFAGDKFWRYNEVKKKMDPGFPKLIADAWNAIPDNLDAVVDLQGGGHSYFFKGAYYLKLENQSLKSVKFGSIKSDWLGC
# Sequence of Stromelysin-1 (P08254 whole entry): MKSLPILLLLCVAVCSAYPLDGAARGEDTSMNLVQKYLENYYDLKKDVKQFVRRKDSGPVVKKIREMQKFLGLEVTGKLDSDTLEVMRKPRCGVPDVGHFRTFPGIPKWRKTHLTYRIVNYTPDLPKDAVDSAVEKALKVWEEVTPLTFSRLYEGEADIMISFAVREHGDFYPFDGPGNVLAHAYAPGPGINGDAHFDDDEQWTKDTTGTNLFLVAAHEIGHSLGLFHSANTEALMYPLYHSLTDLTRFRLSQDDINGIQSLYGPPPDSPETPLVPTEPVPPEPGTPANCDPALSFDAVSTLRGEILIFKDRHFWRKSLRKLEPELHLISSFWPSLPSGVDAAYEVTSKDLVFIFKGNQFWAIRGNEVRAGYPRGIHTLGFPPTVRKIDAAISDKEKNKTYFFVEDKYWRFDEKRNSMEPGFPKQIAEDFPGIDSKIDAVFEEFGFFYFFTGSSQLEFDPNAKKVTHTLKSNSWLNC
# Sequence of Matrix metalloproteinase-9 (P14780 whole entry): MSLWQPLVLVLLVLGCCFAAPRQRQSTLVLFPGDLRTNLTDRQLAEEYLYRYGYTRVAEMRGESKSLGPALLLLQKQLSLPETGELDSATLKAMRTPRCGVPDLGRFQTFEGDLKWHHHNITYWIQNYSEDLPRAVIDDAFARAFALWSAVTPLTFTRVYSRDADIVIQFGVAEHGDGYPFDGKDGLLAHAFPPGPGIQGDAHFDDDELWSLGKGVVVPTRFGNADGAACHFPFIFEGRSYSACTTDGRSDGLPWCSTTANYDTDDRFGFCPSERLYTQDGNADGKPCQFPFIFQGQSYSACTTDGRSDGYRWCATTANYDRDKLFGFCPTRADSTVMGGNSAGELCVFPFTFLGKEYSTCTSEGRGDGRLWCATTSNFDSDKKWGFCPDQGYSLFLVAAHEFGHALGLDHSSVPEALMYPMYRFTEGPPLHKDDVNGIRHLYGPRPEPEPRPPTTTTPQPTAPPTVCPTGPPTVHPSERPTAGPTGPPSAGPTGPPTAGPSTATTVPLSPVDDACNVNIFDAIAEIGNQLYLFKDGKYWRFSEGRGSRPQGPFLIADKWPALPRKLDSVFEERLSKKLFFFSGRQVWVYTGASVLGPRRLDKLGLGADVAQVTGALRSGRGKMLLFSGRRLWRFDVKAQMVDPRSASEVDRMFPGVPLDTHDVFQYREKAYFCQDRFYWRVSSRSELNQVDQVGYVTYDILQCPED
SMILES,IC50 [1] [nM],IC50 (Interstitial collagenase) [nM],IC50 (Stromelysin-1) [nM],IC50 [2] [nM],IC50 [3] [nM]
CNC(=O)[C@@H](NC(=O)[C@@H](CC(=O)NO)CC(C)C)c1ccccc1,19.3,15,4.4,14,42.5
CNC(=O)[C@@H](NC(=O)[C@H](CC(C)C)[C@H](C)C(=O)NO)c1ccccc1,56,3,1.9,3.9,7.5
CNC(=O)[C@@H](NC(=O)[C@H](CCCc1ccccc1)CC(=O)NO)C(C)C,2.5,93,,2.8,
CNC(=O)[C@H](Cc1c[nH]c2ccccc12)NC(=O)[C@@H](CC(=O)NO)CC(C)C [ILOMASTAT],13.4,,1.9,,
"CNC(=O)[C@@H](NC(=O)C(CC(C)C)C(O)C(=O)NO)C(C)(C)C (single isomer, unassigned)",1.82,,,,
CNC(=O)[C@@H](NC(=O)[C@H](CCc1ccccc1)CC(=O)NO)c1ccccc1,105,92,17,11,46.3
CNC(=O)[C@H](Cc1cccc2c1CCCC2)NC(=O)[C@H](CC(C)C)[C@H](C)C(=O)NO,2.08,0.3,0.6,0.3,0.3
CNC(=O)[C@@H](NC(=O)[C@H](CC(C)C)[C@H](C)C(=O)NO)C1CCCCC1,13,2.9,,0.9,
CNC(=O)[C@@H](NC(=O)[C@@H](CC(=O)NO)CC(C)C)C1CCCCC1,2.3,5.4,2.3,5,8.4
CNC(=O)[C@@H](NC(=O)[C@@H](CC(=O)NO)CC(C)C)C(C)(C)C [RO-319790],1.9,3,,12,7.4
CNC(=O)[C@@H](NC(=O)[C@H](CCCc1ccccc1)CC(=O)NO)c1ccccc1,8.5,89,9.6,3.3,3.2
CCCCCCCCC[C@H](CC(=O)NO)C(=O)N[C@H](C(=O)NC)c1ccccc1,17.6,90,100,0.2,1.6
CNC(=O)[C@@H](NC(=O)[C@H](CC(C)C)[C@H](CN1CCOCC1)C(=O)NO)c1ccccc1,72,3.5,61,45,
CNC(=O)[C@@H](NC(=O)[C@H](CCCc1ccccc1)CC(=O)NO)C(C)(C)C,1.9,,,1.3,
CNC(=O)[C@H](Cc1ccccc1)NC(=O)[C@H](CC(C)C)[C@H](CSc1cccs1)C(=O)NO [BATIMASTAT],3,,,0.2,
